Compounds with a hit are over-represented: about 3.9% of the library has one in this group of screens.
CHRM1 agonist – human M1 muscarinic receptor agonists, primary screen, Fluo-8 calcium fluorescence, CHO-K1 cells, HTS. activation, % at 3 µM. actives 0.33% (n = 360,000). CHO-K1 hM1, agonist mode; 0% DMSO, 100% acetylcholine EC100. Muscarinic acetylcholine receptor M1 (Homo sapiens), P11229. AID 588814, 2011;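 active = activation above the run's mean compound activation plus 3 SD, cut at about 16% in these data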;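 note: peak over basal fluorescence ratio within a 140 s kinetic read after compound addition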
CHRM1 PAM – human M1 muscarinic receptor positive allosteric modulators, primary screen, CHO-K1 cells, Fluo-8 calcium fluorescence, 1536-well. Muscarinic acetylcholine receptor M1 (Homo sapiens), P11229. CHO-K1 hM1, ACh EC20; 0% = ACh EC20, 100% = maximal ACh. activation, % at 3 µM. actives 0.088% (n = 360,000). AID 588819, 2011; in the data active = activation above about 19%, passing the limit was not always enough
TAAR1 antag – human TAAR1 antagonists, primary screen, Fluo-8 calcium fluorescence, CHO RD-HGA16 cells; inhibition, % at 3 µM; Trace amine-associated receptor 1 (Homo sapiens), Q96RJ0; antagonist; actives 1.5% (n = 360,000); AID 624466, 2012;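 active = inhibition above a per-plate cutoff, the mean inhibition of test compounds on that plate plus 3 SD, cut at about 49% in these data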;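 note: 0% = DMSO plus EC80 beta-PEA response and 100% = DMSO alone without agonist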
Target sequence (Q96RJ0 whole entry, looked up): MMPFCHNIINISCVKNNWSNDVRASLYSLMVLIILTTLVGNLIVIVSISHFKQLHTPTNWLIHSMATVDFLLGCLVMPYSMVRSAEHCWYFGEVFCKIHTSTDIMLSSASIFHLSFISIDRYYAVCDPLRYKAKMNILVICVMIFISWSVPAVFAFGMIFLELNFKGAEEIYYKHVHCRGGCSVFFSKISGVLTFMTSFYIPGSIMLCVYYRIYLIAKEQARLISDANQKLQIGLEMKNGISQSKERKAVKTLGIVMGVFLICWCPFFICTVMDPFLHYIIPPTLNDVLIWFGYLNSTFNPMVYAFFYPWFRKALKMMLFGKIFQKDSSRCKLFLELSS
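Test system: RD-HGA16 CHO cells with stable hTAAR1 and Gα16 / Probe or stimulus: EC80 β-phenethylamine stimulus / Times: seeding 17-24 h prior, 75-min 37 °C, 30-min RT dye loading / Detection: Fluo-8 calcium-sensitive fluorescence / Read-out basis: % inhibition scaled between DMSO and EC80 PEA controls / Repeats: singlicate, one well per test compound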
HTR2A ag – mouse Htr2a agonists via beta-arrestin recruitment, primary screen, cell-based, luminescence. 5-hydroxytryptamine receptor 2A (Mus musculus), P35363. CHO-K1 mHTR2A beta-arrestin complementation; percent of 30 µM serotonin response. activation, % at 7.6 µM. actives 0.66% (n = 360,000). AID 624169, 2012;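 active = activation above a run cutoff, the mean activation of all tested compounds plus 3 SD, cut at about 14% in these data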;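 note: 0% = plate median of compound wells and 100% = 30 µM serotonin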
M1 antag – human M1 muscarinic receptor antagonists, primary screen, CHO-K1 cells, Fluo-8 calcium fluorescence, 1536-well; actives 1.3% (n = 360,000); CHO-K1 hM1, ACh EC80 antagonist; inhibition, % at 3 µM; Muscarinic acetylcholine receptor M1 (Homo sapiens), P11229;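 active = percent inhibition above its own plate's cutoff, namely the mean of that plate's compound wells plus 3 SD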;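 note: peak over basal fluorescence ratio during 140 s after agonist addition; 0% = ACh EC80 plus DMSO and 100% = DMSO alone without agonist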
TAAR1 ag – human TAAR1 agonists, primary screen, Fluo-8 calcium fluorescence, CHO RD-HGA16 cells; activation, % at 3 µM; vehicle wells 0%, saturating PEA agonist 100%; AID 624467, 2012; Trace amine-associated receptor 1 (Homo sapiens), Q96RJ0; actives 0.99% (n = 360,000);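 active = activation above the mean activation of all test compounds in the run plus 3 SD, cut at about 38% in these data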
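System: CHO-derived RD-HGA16 cells with stable Gα16 and human TAAR1. Times: 17-24 h plating, Fluo-8 75 min 37 °C, 30 min RT. Measured by: calcium-sensitive Fluo-8 signal, excitation 470-495, emission 515-575 nm. Read-out basis: % activation relative to PEA EC100 response. Control set: DMSO and PEA EC100. Repeats: no replicates (n 1).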
Active calls of the source: *; nt = not tested or not shown; ! = not confirmed by another sample.

SMILES	CHRM1 agonist	CHRM1 PAM	TAAR1 antag	HTR2A ag	M1 antag	TAAR1 ag
Cc1cccc(N2C(=O)c3cccc(Oc4ccc(Cl)cc4)c3C2=O)c1	6	11	26	2	-5	38*
COc1ccc(N2C(=O)CSC23C(=O)N2CCCc4cccc3c42)cc1 (stereo not drawn)	-6	-26	7	4	85*	2
CC(O)CSc1nc2c(c(=O)n(C)c(=O)n2C)n1CCCc1ccccc1 (stereo not drawn)	0	24*	-7	0	-29	1
Cc1ccc(-n2nc3c(=O)n(CCCC(=O)N4CCC(C(N)=O)CC4)nc(C)c3c2C)cc1	-5	-5	-25	-8	16	4
CCc1ccc(Nc2n[n+](-c3ccccc3)c(-c3ccc(OCc4ccccc4)cc3)s2)cc1	-6	0	2	-2	5	1
O=[N+]([O-])c1ccc(O)c(CNCc2ccccc2)c1	2	-3	5	-3	-4	3
COc1ccc(Br)c(Cn2c(C)c(C(=O)NCc3cccc([N+](=O)[O-])c3)sc2=O)c1	-10	-31	20	1	89*	3
CCc1nc2ccc(C(=O)NCCCn3ccnc3)cn2c1N(C)CCCc1ccccc1	-7	-26	-6	-5	44*	3
COc1cc(C(=O)NC(CCSC)C(=O)OCc2cc([N+](=O)[O-])cc3c2OCOC3)cc(OC)c1OC (stereo not drawn)	-2	-8	43	1	26*	18
CC1CCCC(NC(=O)CSc2nnc(C(F)(F)F)n2C)C1C (stereo not drawn)	0	6	0	3	-12	4
Cn1cnnc1Sc1ccc(C(=O)NCCC23CC4CC(CC(C4)C2)C3)cc1[N+](=O)[O-]	-11	7	-30	-6	-7	-2
O=[N+]([O-])c1ccc(O)c(/C=N/Nc2ccccn2)c1	15	-13	73*	2	23	45*
CN(C)C(CNC(C(=O)Nc1ccc(F)cc1)c1ccccc1)c1ccccc1 (stereo not drawn)	-7	-31	0	0	84*	-3
CCOC(=O)c1c(NC(=O)C2CCCO2)sc(C)c1C (stereo not drawn)	-5	-19	-23	-1	47*	9
Cc1cc(-n2cccn2)ccc1CN1CCN(CC(C)C)C(CCO)C1 (stereo not drawn)	-7	-24	-15	2	48*	1
O=S(=O)(NCc1csc(-c2cccnc2)n1)c1ccc(Br)cc1	1	0	-28	8	-6	1
CC(=O)c1cccc(NC(=O)CN2C(=O)C(=O)N(Cc3ccco3)C2=O)c1	-2	-2	-22	-11	3	10
CC(=O)c1ccc(OCc2cc(C(=O)NCCc3ccc(Cl)cc3)no2)cc1	-2	-5	14	-4	2	6
COc1ccc(OCC(=O)N2CCC3(CC2)CC(=O)c2ccccc2O3)cc1	-3	7	5	6	-8	2
CCC1(c2ccc(OC)cc2)NC(=O)N(CC(=O)c2ccc3c(c2)OCCO3)C1=O (stereo not drawn)	9	-2	0	6	3	38*
COc1ccc(CN2CCC(n3nccc3NC(=O)c3cccc(F)c3)CC2)cc1O	-6	6	-31	-4	-8	3
CC(=O)Nc1ccc(Nc2nc(-c3cc4ccccc4oc3=O)cs2)cc1	2	5	55*	0	-3	11
C=CCn1c(C)c(C(C)=O)c(N2CCN(C(c3ccccc3)c3ccccc3)CC2)nc1=S	-3	-15	39	-4	35*	10
Cc1nn(CCN)c(C)c1Cl	-11	5	58*	9	1	91*
O=C(N/N=C/c1ccc(Cl)cc1)c1ccc2nc[nH]c2c1	0	-14	53*	-6	29*	18
SMILES	CHRM1 agonist	CHRM1 PAM	TAAR1 antag	HTR2A ag	M1 antag	TAAR1 ag
COc1ccc(CCNC(=O)c2cccc(S(=O)(=O)N3CCc4ccccc4C3)c2)cc1	1	1	49*	1	0	8
CCOC(=O)C1CCCN(C(=O)Cn2nc(C)n3c(cc4c(OC)cccc43)c2=O)C1 (stereo not drawn)	21*	-3	18	6	4	16
CCNC(=O)C1(C)CCN1Cc1cc(-c2ccccc2)n(C)n1 (stereo not drawn)	-4	2	5	-1	-4	1
COc1ccc(-c2cc(C(=O)Nc3ccc(S(=O)(=O)Nc4onc(C)c4C)cc3)c3ccccc3n2)cc1	0	-2	5	9	10	0
C=CCN(C)CC/C=C1\c2ccccc2CSc2ccccc21	-6	-20	10	-5	91*	26
COc1ccccc1CNC(=O)COC(=O)C1CCN(S(=O)(=O)c2ccc(C)c(C)c2)CC1	-3	6	19	3	-3	2
Cc1ccc(Cl)cc1N1CCN(C(=O)CCS(=O)(=O)c2ccc3c(c2)NC(=O)CO3)CC1	5	-19	63*	-4	37*	16
CCc1ccc(CN(C)C(=O)c2ccc3c(c2)OCCO3)cc1	-5	1	0	8	-1	-1
Cn1c(-c2ccc3c(c2)OCO3)cnc1NCc1ccccc1Cl	-5	-23	9	-3	94*	18
Cc1cc(S(=O)(=O)N2CCOCC2)ccc1OCC(=O)NCc1ccccn1	-4	9	-8	11	-10	-3
COC(C[C@H]1O[C@H]1[C@@H](O)COCc1ccccc1)OC	-6	-13	0	-3	39*	8
c1ccc2c(c1)CCc1ccccc1C2=C1CCNCC1	-7	-25	-24	-10	100*	5
COc1ccccc1C(=O)NC(=O)CSc1nnnn1C	-2	13	-36	6	-11	13

Compound activity as filed in PubChem BioAssay.
